Experimental data of several laboratories.
Lines come from different studies, so protocols differ.
Organism: Mycolicibacterium smegmatis
Read-out: microbial growth

CCOCCOc1ccc(-c2c[nH]c(N)n2)cc1  MIC (ATCC700084 MC^2155; 48 h): > 200 µM
CO/N=C(\C(=O)N[C@@H]1C(=O)N2C(C(=O)O)=C(COC(C)=O)CS[C@H]12)c1csc(N)n1  MIC (resazurin; MC^2155; 24 h): 75 µg/mL
Cc1ccc(Nc2nc(-c3cc(C(=O)Nc4ccsc4)no3)cs2)cc1  MIC (MC2155): > 64 µg/mL
COc1ccc(-c2c[nH]c(N)n2)cc1  MIC (ATCC700084 MC^2155; 48 h): 200 µM
NC[C@@H]1O[C@H](O[C@H]2[C@@H](O)[C@H](O[C@@H]3[C@@H](O)[C@H](N)C[C@H](N)[C@H]3O[C@H]3O[C@H](CO)[C@@H](O)[C@H](O)[C@H]3N)O[C@@H]2CO)[C@H](N)[C@@H](O)[C@@H]1O  MIC (broth dilution; 72 h): 0.5 µg/mL
NNC(=O)c1ccncc1  MIC (broth dilution; ATCC700084 MC^2155): 32 µg/mL
C[C@H]1c2cccc(O)c2C(=O)C2=C(O)[C@]3(O)C(=O)C(C(N)=O)=C(O)[C@@H](N(C)C)[C@@H]3[C@@H](O)[C@@H]21  MIC (resazurin; MC^2155; 24 h): 0.11 µg/mL
CCN[C@@H]1C[C@H](N)[C@@H](O[C@H]2OC(CN)=CC[C@H]2N)[C@H](O)[C@H]1O[C@H]1OC[C@](C)(O)[C@H](NC)[C@H]1O  MIC (broth dilution; 72 h): 2 µg/mL
CCCCCC[C@H](CN1CCC(COc2cccc(C(=NOC)c3ccc(Cl)cc3)c2)CC1)OC(N)=O  MIC (agar dilution): 6.5 µg/mL
CO[C@@H]1[C@@H](OC(N)=O)[C@@H](O)[C@H](Oc2ccc3c(O)c(NC(=O)c4ccc(O)c(CC=C(C)C)c4)c(=O)oc3c2C)OC1(C)C  MIC (resazurin; MC^2155; 24 h): 8 µg/mL
Cc1ccc(Nc2nc(-c3cc(C(=O)Nc4ccccn4)no3)cs2)cc1  MIC (MC2155): > 64 µg/mL
C[C@@H](O)[C@H]1C(=O)N2C(C(=O)O)=C(SCCN=CN)C[C@H]12  MIC (resazurin; MC^2155; 24 h): 2.3 µg/mL
Cc1ccc(Nc2nc(-c3cc(C(=O)Nc4ccc(O)cc4)no3)cs2)cc1  MIC (MC2155): > 64 µg/mL
CCCCCCc1ccc(-c2nc(N)[nH]c2C(F)(F)F)cc1  MIC (broth dilution; ATCC700084 MC^2155): > 200 µM
Cl.N=C(N)N/N=C/c1ccc(-c2ccc(/C=N/Nc3ccccc3Cl)cc2)cc1  MIC (MC2155): 1.7 µg/mL
CCCOc1ccc(-c2c[nH]c(N)n2)cc1  MIC (ATCC700084 MC^2155; 48 h): 100 µM
CC(=O)O[C@H]1C[C@@]2(C)[C@@H](C[C@@H](O)[C@H]3[C@@]4(C)CC[C@@H](O)[C@@H](C)[C@@H]4CC[C@@]32C)/C1=C(\CCC=C(C)C)C(=O)O  MIC (resazurin; MC^2155; 24 h): 50 µg/mL
